Measured values as given in ChEMBL document CHEMBL3112571, “Benzimidazole CB2 agonists: design, synthesis and SAR” (Bioorg Med Chem Lett, 2014).

How the values were obtained:
Cannabinoid receptor 2 [1] = target: T1, Cannabinoid receptor 2 (Homo sapiens, UniProt P34972); assay: Agonist activity at human CB2 receptor expressed in CHO-K1 cells assessed as forskolin-induced cAMP accumulation after 1 hr; type: functional, cell-based
Outline: (§1)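 CHO-K1 cells (1000/well) expressing human CB1 or CB2 preincubated with compound 15 min at room temperature, then forskolin at EC70 added for a further 30 min at room temperature. cAMP measured by HTRF (d2-cAMP plus anti-cAMP-cryptate, final 1 h room temperature incubation). Values are the average of N = 1 to 3 results.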

Cannabinoid receptor 1 [2] = target: T2, Cannabinoid receptor 1 (Homo sapiens, UniProt P21554); assay: Agonist activity at human CB1 receptor expressed in CHO-K1 cells assessed as forskolin-induced cAMP accumulation after 1 hr; type: functional, cell-based; outline: as §1
T2 sequence (P21554 whole entry): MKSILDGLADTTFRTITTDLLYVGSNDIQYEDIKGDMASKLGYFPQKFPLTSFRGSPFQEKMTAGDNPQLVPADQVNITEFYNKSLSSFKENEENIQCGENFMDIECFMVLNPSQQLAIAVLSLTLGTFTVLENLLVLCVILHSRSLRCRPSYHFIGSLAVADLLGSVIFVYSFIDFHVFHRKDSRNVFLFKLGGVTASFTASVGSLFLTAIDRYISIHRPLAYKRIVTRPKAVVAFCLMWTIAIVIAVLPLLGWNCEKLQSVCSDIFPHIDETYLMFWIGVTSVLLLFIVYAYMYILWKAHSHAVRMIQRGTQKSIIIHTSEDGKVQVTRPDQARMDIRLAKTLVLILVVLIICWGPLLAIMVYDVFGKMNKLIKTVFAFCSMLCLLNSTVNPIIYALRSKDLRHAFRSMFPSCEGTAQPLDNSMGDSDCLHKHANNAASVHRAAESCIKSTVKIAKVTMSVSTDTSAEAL

Cannabinoid receptor 2 [3] = target: T1, Cannabinoid receptor 2; assay: Agonist activity at human CB2 receptor expressed in CHO-K1 cells assessed as forskolin-induced cAMP accumulation after 1 hr relative to control; type: functional, cell-based; outline: as §1
Homo sapiens = species: Homo sapiens; assay: Selectivity ratio of EC50 for human CB1 receptor to EC50 for human CB2 receptor
Cannabinoid receptor 1 [4] = target: T2, Cannabinoid receptor 1; assay: Agonist activity at human CB1 receptor expressed in CHO-K1 cells assessed as forskolin-induced cAMP accumulation after 1 hr relative to control; type: functional, cell-based; outline: as §1

T1 sequence (P34972 whole entry): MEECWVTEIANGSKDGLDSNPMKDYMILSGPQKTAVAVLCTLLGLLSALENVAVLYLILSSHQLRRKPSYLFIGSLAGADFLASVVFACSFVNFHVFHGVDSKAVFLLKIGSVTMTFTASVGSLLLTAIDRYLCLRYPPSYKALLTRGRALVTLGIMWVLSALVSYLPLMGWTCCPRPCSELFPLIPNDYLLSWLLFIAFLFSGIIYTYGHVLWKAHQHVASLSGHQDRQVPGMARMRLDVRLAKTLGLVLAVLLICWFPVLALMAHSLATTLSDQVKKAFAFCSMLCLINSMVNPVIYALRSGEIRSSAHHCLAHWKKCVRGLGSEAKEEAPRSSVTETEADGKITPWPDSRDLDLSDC

SMILES	EC50 (Cannabinoid receptor 2 [1]) [nM]	EC50 (Cannabinoid receptor 1 [2]) [nM]	Emax (Cannabinoid receptor 2 [3]) [%]	Ratio EC50 (Homo sapiens)	Emax (Cannabinoid receptor 1 [4]) [%]	Activity (Cannabinoid receptor 1 [4]) [%]	IC50 (Cannabinoid receptor 2 [1]) [nM]	IC50 (Cannabinoid receptor 1 [2]) [nM]	Activity (Cannabinoid receptor 2 [3]) [%]
O=C(NCC1(CO)CCCC1)c1nc2c(-c3ccccc3)cccc2[nH]1	24.6	> 17000	93	–	–	–	–	–	–
CCn1c(C(=O)NCc2ccccc2Cl)nc2c(-c3ccccc3)cccc21	9.9	913	101	92	87	–	–	–	–
O=C(NCc1ccccc1F)c1nc2c(-c3ccccc3)cccc2[nH]1	256	> 17000	49	–	–	–	–	–	–
O=C(NCc1cccc(C(F)(F)F)c1)c1nc2c(-c3ccccc3)cccc2[nH]1	256	> 17000	69	–	–	–	–	–	–
CCn1c(C(=O)NCc2cncnc2)nc2c(-c3ccccc3)cccc21	1100	> 17000	89	–	–	–	–	–	–
CC(C)(C)CNC(=O)c1nc2c(-c3ccccc3)cccc2[nH]1	14.7	> 17000	95	> 1160	–	–	–	–	–
O=C(NCc1ccccc1Cl)c1nc2c(-c3ccccc3)cccc2[nH]1	443	> 17000	64	–	–	–	–	–	–
O=C(NCC1(CO)CCCC1)c1nc2c(-c3ccccc3)cccc2n1CC(F)(F)F	> 17000	> 17000	–	–	–	–	–	–	–
O=C(NCc1cccc(Cl)c1)c1nc2c(-c3ccccc3)cccc2[nH]1	165	> 17000	67	–	–	–	–	–	–
CC(C)(C)CNC(=O)c1nc2c(-c3ccccc3)cccc2n1CC(F)(F)F	> 17000	> 17000	–	–	–	–	–	–	–
CCn1c(C(=O)NCc2ccccc2F)nc2c(-c3ccccc3)cccc21	45	> 17000	98	–	–	–	–	–	–
CCn1c(C(=O)NCC(C)(C)C)nc2c(-c3ccccc3)cccc21	490	913	67	–	87	–	–	–	–
O=C(NCC1(CO)CCCCC1)c1nc2c(-c3ccccc3)cccc2n1CC(F)(F)F	1970	> 17000	45	–	–	–	–	–	–
O=C(NCc1ncccc1F)c1nc2c(-c3ccccc3)cccc2[nH]1	1440	> 17000	39	–	–	–	–	–	–
CCn1c(C(=O)NCc2ccc(C#N)cc2)nc2c(-c3ccccc3)cccc21	84	> 17000	99	–	–	–	–	–	–
O=C(NCC1(CO)CCCCC1)c1nc2c(-c3ccccc3)cccc2[nH]1	43	> 17000	92	–	–	–	–	–	–
O=C(NCC(O)CO)c1nc2c(-c3ccccc3)cccc2[nH]1 (stereo not given)	6.3	> 17000	75	–	–	–	–	–	–
CCn1c(C(=O)NCC2(CO)CCCC2)nc2c(-c3ccccc3)cccc21	1260	> 17000	68	–	–	–	–	–	–
O=C(NC1(CO)CCCCC1)c1nc2c(-c3ccccc3)cccc2[nH]1	236	> 17000	82	–	–	–	–	–	–
O=C(NCc1ccccc1)c1nc2c(-c3ccccc3)cccc2[nH]1	991	> 17000	64	–	–	–	–	–	–
O=C(NC12CC3CC(CC(C3)C1)C2)c1nc2c(-c3ccccc3)cccc2[nH]1	1.9	123	99	65	100	–	–	–	–
O=C(NC12CC3CC(CC(C3)C1)C2)c1nc(C(O)c2cccnc2)c2ccccn12 (racemic)	–	–	–	–	–	82	4.5	3880	88
CCn1c(C(=O)NCc2cccc(Cl)c2)nc2c(-c3ccccc3)cccc21	40	> 17000	87	> 425	–	–	–	–	–
